This is an account of results in ChEMBL document CHEMBL1132294, “Derivatives of the new ring system indolo[1,2-c]benzo[1,2,3]triazine with potent antitumor and antimicrobial activity” (J Med Chem, 1999).

As a reminder, the IC50 is the point on the concentration scale where inhibition reaches its midpoint. Usually MIC stands for the lowest concentration found to suppress growth. Low values mean greater potency, high ones weaker potency.

The subject of one assay is MOLT-4. The experiment in a line: Antitumor activity was evaluated against leukemia cell line MOLT-4(human acute T lymphoblastic leukemia). It counts as functional, cell-based. An outline of the steps:
(§1)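 Exponentially growing leukemia/lymphoma cells resuspended at 1×10⁵ cells/mL in RPMI with serial drug dilutions. Viability by MTT after 4 days at 37 °C. Concentration giving 50% growth inhibition versus untreated controls found by linear regression. Mean of at least three experiments.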

The test system of another assay is Candida parapsilosis. The experiment in a line: Antimycotic activity against Candida parapsilosis was evaluated as compound concentration at which no macroscopic signs of fungal growth were detected. Format: functional. Particulars: Lodderomyces parapsilosis. An outline of the steps:
(§2)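 Yeast inocula from 30 h Sabouraud dextrose broth cultures at 37 °C, diluted to 5×10³ cells/mL. Dermatophyte inocula from 5-day cultures, homogenized and diluted to 0.05 OD₅₉₀/mL. Inocula added to medium with serial dilutions, incubated at 37 °C, read visually at 2 days (yeast) or 3 days (dermatophytes). Mean of at least three experiments.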

The next assay relates to Candida albicans. The experiment in a line: Antimycotic activity against Candida albicans was evaluated as minimum inhibitory concentration of compound at which no macroscopic signs of fungal growth were detected. Format: functional. The gist of the method: as §2
For a further assay, the system named is CHO-K1. The experiment in a line: Antitumor activity was evaluated against Chinese hamster ovary carcinoma cell line CHO-K1. It counts as functional, cell-based. As to conditions: Cricetulus griseus. An outline of the steps:
(§3)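 Solid-tumour and KB lines: exponentially growing cells seeded at 5×10⁴ cells/mL, allowed to adhere 16 h, then serial drug dilutions added. Viability by MTT after 4 days. Growth expressed as % of untreated controls, 50% inhibitory concentration by linear regression. Untreated cells undergo at least three rounds of multiplication.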

A further assay has as its system Cryptococcus neoformans. The experiment in a line: Antimycotic activity against Cryptococcus neoformans was evaluated. MIC was defined as compound concentration at which no macroscopic signs of fungal growth were detected. It counts as functional. The gist of the method:
as §2

The next assay has as its system L1210. The experiment in a line: Antitumor activity was evaluated against leukemia cell line L1210 (mouse leukemia). It counts as functional, cell-based. An outline of the steps:
as §1

The next assay relates to WIL2-NS. The experiment in a line: Antitumor activity was evaluated against lymphoma cell line Wil2-NS (human splenic B lymphoblastoid cells). It counts as functional, cell-based. The gist of the method:
as §1

Another assay deals with ACHN. The experiment in a line: Antitumor activity was evaluated against human renal adenocarcinoma cell line ACHN. Format: functional, cell-based. The gist of the method: as §3
For a further assay, the system named is Streptococcus. The experiment in a line: Antibacterial activity was evaluated against streptococcus. Format: functional. The gist of the method:
(§4)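 Recent clinical isolates grown in nutrient broth, pH 7.2, inoculum 10³ bacterial cells/tube, with serial compound dilutions. […] Mean of at least three separate experiments.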

The test system of another assay is CCRF-SB. The experiment in a line: Antitumor activity was evaluated against leukemia cell line CCRF-SB(human acute B lymphoblastic leukemia). It counts as functional, cell-based. The gist of the method:
as §1

The subject of the next assay is Candida tropicalis. The experiment in a line: Antimycotic activity against Candida paratropicalis was evaluated. MIC was defined as compound concentration at which no macroscopic signs of fungal growth were detected. Format: functional. An outline of the steps:
as §2

For another assay, the system named is Salmonella. The experiment in a line: Antibacterial activity was evaluated against salmonella. Format: functional. An outline of the steps:
as §4

Another assay deals with MT4. The experiment in a line: Antitumor activity was evaluated against leukemia cell line MT-4(human CD4+ T cells expressing the TAT gene of HTLV-1). Format: functional, cell-based. The gist of the method:
as §1

The next assay has as its system Shigella. The experiment in a line: Antibacterial activity was evaluated against shigella. Format: functional. The gist of the method:
as §4

The subject of the next assay is IMR-32. The experiment in a line: Antitumor activity was evaluated against human neuroblastoma cell line IMR-32. Format: functional, cell-based. An outline of the steps: as §3
Another assay relates to CCRF-CEM. The experiment in a line: Antitumor activity was evaluated against leukemia cell line CCRF-CEM(human acute T lymphoblastic leukemia). Format: functional, cell-based. The gist of the method: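 Exponentially growing leukemia/lymphoma cells resuspended at 1×10⁵ cells/mL in RPMI with serial drug dilutions. Viability by MTT after 4 days at 37 °C. Mean of at least three experiments.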

In a further assay the test system is Aspergillus fumigatus. The experiment in a line: Antimycotic activity against Aspergillus fumigatus was evaluated as compound minimum inhibitory concentration at which no macroscopic signs of fungal growth were detected. Format: functional.
A further assay concerns 5637. The experiment in a line: Antitumor activity was evaluated against human bladder carcinoma cell line 5637. It counts as functional, cell-based. An outline of the steps:
as §3

Assay [1] relates to Mycolicibacterium fortuitum. The experiment in a line: Antibacterial activity was evaluated against Mycobacterium fortuitum. Format: functional. An outline of the steps: (§5)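 Mycobacterial suspension (turbidity of 1 McFarland standard, 10⁸ CFU/mL) added to Middlebrook 7H9 with 0.5% glycerol, 10% OADC and serial compound dilutions. Incubated at 37 °C, 1 day for M. smegmatis and M. fortuitum, 9 days for MAC. Viable mycobacteria counted by MTT. MIC given as mean of at least three separate experiments.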

In another assay the test system is Trichophyton benhamiae. The experiment in a line: Antimycotic activity against Trichophyton mentagrophytes was evaluated. MIC was defined as compound concentration at which no macroscopic signs of fungal growth were detected. Format: functional, Arthroderma benhamiae. The gist of the method: as §2
The next assay relates to Staphylococcus. The experiment in a line: Antibacterial activity was evaluated against staphylococcus. Format: functional. The gist of the method:
as §4

The next assay deals with HT-29. The experiment in a line: Antitumor activity was evaluated against human colon adenocarcinoma cell line HT-29. It counts as functional, cell-based. The gist of the method: as §3
Another assay deals with HeLa. The experiment in a line: Antitumor activity was evaluated against human cervix carcinoma cell line HeLa. It counts as functional, cell-based. An outline of the steps: as §3
A further assay deals with Mycobacterium. The experiment in a line: Antibacterial activity was evaluated against MAC (Mycobacterium Avium Complex ). It counts as functional. The gist of the method:
as §5

Assay [2] concerns Mycobacterium tuberculosis. The experiment in a line: Antibacterial activity was evaluated against Mycobacterium tuberculosis (clinical isolate 1104). It counts as functional. The gist of the method: (§6)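 Broth microdilution in Middlebrook 7H9 with 0.5% glycerol and 10% OADC, containing serial concentrations of compound (diluted in medium from a DMSO solution). Plates were incubated 9 days at 37 °C, and viable bacteria were read by MTT. MIC is the mean of at least three separate experiments.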

In assay [3] the test system is Mycobacterium tuberculosis. The experiment in a line: Antibacterial activity was evaluated against Mycobacterium tuberculosis (ATCC). Format: functional. The gist of the method:
as §6

For assay [4], the system named is Mycolicibacterium smegmatis. The experiment in a line: Antibacterial activity was evaluated against Mycobacterium smegmatis. Format: functional. The gist of the method:
as §5

Assay [5] deals with KB. The experiment in a line: Antiproliferative activity against drug-resistant tumor cell line KB7D. Format: functional, cell-based. As to conditions: Homo sapiens. The gist of the method:
as §3

In assay [6] the test system is KB. The experiment in a line: Antiproliferative activity against drug-resistant tumor cell line KBwt. Format: functional, cell-based. Particulars: Homo sapiens. The gist of the method: as §3
The test system of assay [7] is KB. The experiment in a line: Antiproliferative activity against drug-resistant tumor cell line KBCamp. It counts as functional, cell-based. As to conditions: Homo sapiens. An outline of the steps:
as §3

The test system of assay [8] is KB. The experiment in a line: Antiproliferative activity against drug-resistant tumor cell line KBV20C. Format: functional, cell-based. As to conditions: Homo sapiens. An outline of the steps:
as §3

Assay [9] deals with KB. The experiment in a line: Antiproliferative activity against drug-resistant tumor cell line KBMDR. It counts as functional, cell-based. Particulars: Homo sapiens. The gist of the method: as §3

SMILES strings stand for the structures. Values after ≈ are worked out from the molar mass of the structure shown.

For the molecule `O=Nc1c2cc([N+](=O)[O-])ccc2n2nnc3ccccc3c12`, the IC50 with MOLT-4 is 6.6 µM; with CHO-K1, 42 µM; in the assay with L1210, 9.2 µM; in the assay on WIL2-NS, 12 µM; with ACHN, over 50 µM; with CCRF-SB, 11 µM. The half-maximal inhibitory concentration (IC50) with MT4 was 1.2 µM; with IMR-32, 12 µM; in the assay on CCRF-CEM, 8.2 µM; in the assay with 5637, 29 µM; in the assay with HT-29, 18 µM; in the assay with HeLa, 16 µM. Besides, the MIC against Candida parapsilosis is 66 µM (≈ 19.4 µg/mL); with Candida albicans, 66 µM (≈ 19.4 µg/mL); against Cryptococcus neoformans, 7.4 µM (≈ 2.17 µg/mL); in the assay with Streptococcus, 0.09 µM (≈ 0.0264 µg/mL); against Candida tropicalis it was 22 µM (≈ 6.45 µg/mL); against Salmonella, over 200 µM. The MIC against Shigella was over 200 µM; against Aspergillus fumigatus, over 200 µM; in assay [1] it was over 5 µM; against Trichophyton benhamiae, 66 µM (≈ 19.4 µg/mL); in the assay on Staphylococcus, 0.09 µM (≈ 0.0264 µg/mL).
Take `CN[C@@H]1[C@H](O[C@H]2[C@H](O[C@H]3[C@H](O)[C@@H](O)[C@H](N=C(N)N)[C@@H](O)[C@@H]3N=C(N)N)O[C@@H](C)[C@]2(O)C=O)O[C@@H](CO)[C@H](O)[C@H]1O` [STREPTOMYCIN]: the MIC is 7.4 µM (≈ 4.3 µg/mL) against Mycobacterium; 2.9 µM (≈ 1.69 µg/mL) in [2]; 2.1 µM (≈ 1.22 µg/mL) against Streptococcus; 8.6 µM (≈ 5 µg/mL) in the assay on Salmonella; 2.1 µM (≈ 1.22 µg/mL) against Shigella; 5.4 µM (≈ 3.14 µg/mL) in assay [3]. Also, the MIC is 5 µM (≈ 2.91 µg/mL) in [4], 4 µM (≈ 2.33 µg/mL) in [1] and 4.2 µM (≈ 2.44 µg/mL) in the assay on Staphylococcus.
Consider `COc1cc([C@@H]2c3cc4c(cc3[C@@H](O[C@@H]3O[C@@H]5CO[C@@H](C)O[C@H]5[C@H](O)[C@H]3O)[C@H]3COC(=O)[C@H]23)OCO4)cc(OC)c1O` [ETOPOSIDE], for which the IC50 in the assay with KB [5] was over 50 µM; in the assay on KB [6], 1.45 µM; in the assay with KB [7] it was 1.3 µM; in the assay with KB [8], over 50 µM; in the assay on KB [9], 26.2 µM.
Turning to `COc1ccc2c(c1)c(N=O)c1c3ccccc3nnn21`, the IC50 is 1.3 µM in the assay on MOLT-4; over 50 µM in the assay with CHO-K1; 13 µM in the assay with L1210; 3.7 µM in the assay on WIL2-NS; 14 µM in the assay with ACHN; 5 µM in the assay with CCRF-SB. Besides, the IC50 is 1.1 µM in the assay with MT4; 2.3 µM in the assay with IMR-32; 7.2 µM with CCRF-CEM; 6 µM with 5637; over 50 µM in the assay on HT-29; 11 µM with HeLa. For the same molecule, the minimum inhibitory concentration (MIC) is 2.5 µM (≈ 0.696 µg/mL) in the assay with Mycobacterium; over 200 µM against Candida parapsilosis; over 200 µM against Candida albicans; 4.5 µM (≈ 1.25 µg/mL) in assay [2]; over 200 µM in the assay on Cryptococcus neoformans; 0.1 µM (≈ 0.0278 µg/mL) with Streptococcus. The minimum inhibitory concentration (MIC) with Candida tropicalis was over 200 µM; with Salmonella, over 200 µM; against Shigella, over 200 µM; in the assay with Aspergillus fumigatus, over 200 µM; in [3], 5.3 µM (≈ 1.47 µg/mL); in assay [4] it was over 5 µM. Moreover, the values for the minimum inhibitory concentration (MIC) (in [1]; against Trichophyton benhamiae; in the assay on Staphylococcus) were over 5 µM, over 200 µM and 0.2 µM (≈ 0.0557 µg/mL), respectively.
